Source: PubChem
M1 ag – activates human CHRM1 receptor; AID 588814; P11229; CHO-K1 hM1, Fluo-8 calcium fluorescence, agonist mode; 0% DMSO, 100% acetylcholine EC100; activation, % at 3 µM; 360,000 tested, 0.33% active;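 active = activation above the run's mean compound activation plus 3 SD, cut at about 16% in these data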;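 also: peak over basal fluorescence ratio within a 140 s kinetic read after compound addition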
TAAR1 agonist – human TAAR1 agonism; activation, % at 3 µM; AID 624467; 360,000 tested, 0.99% active; Q96RJ0; CHO RD-HGA16 TAAR1, Fluo-8 calcium fluorescence; vehicle wells 0%, saturating PEA agonist 100%;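 active = activation above the mean activation of all test compounds in the run plus 3 SD, cut at about 38% in these data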
Target sequence (Q96RJ0 whole entry, looked up): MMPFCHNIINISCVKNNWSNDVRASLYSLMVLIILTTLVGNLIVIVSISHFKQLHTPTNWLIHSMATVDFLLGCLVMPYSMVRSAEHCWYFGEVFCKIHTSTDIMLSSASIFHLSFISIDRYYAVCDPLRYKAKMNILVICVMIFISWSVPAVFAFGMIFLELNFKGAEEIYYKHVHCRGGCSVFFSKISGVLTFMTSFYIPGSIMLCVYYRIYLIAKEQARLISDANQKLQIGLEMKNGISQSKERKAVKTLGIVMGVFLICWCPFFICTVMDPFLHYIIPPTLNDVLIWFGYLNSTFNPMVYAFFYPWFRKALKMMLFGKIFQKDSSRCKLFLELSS
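test system = CHO RD-HGA16 cells carrying human TAAR1 plus Gα16 | schedule = 17-24 h seeding, 75 min 37 °C dye, 30 min RT | compound dosing = 3 µM single concentration | control set = DMSO and PEA EC100 | replicates = n 1 | signal = Fluo-8 fluorescence, 5 s baseline then 140 s kinetic read | measure = percent activation vs PEA EC100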
TAAR1 antag – human TAAR1 antagonism | CHO RD-HGA16 TAAR1, Fluo-8 calcium fluorescence, antagonist | AID 624466 | Q96RJ0 | 360,000 tested, 1.5% active | inhibition, % at 3 µM;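 active = inhibition above a per-plate cutoff, the mean inhibition of test compounds on that plate plus 3 SD, cut at about 49% in these data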
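Test system – hTAAR1-expressing CHO RD-HGA16 cells, Gα16-coupled · Reagent – β-PEA at EC80 concentration, post-compound challenge · Compound dosing – 3 µM, single point · Timing – 140 s kinetic read after compound, 140 s after agonist · Detection – Fluo-8 intracellular calcium dye fluorescence, real-time kinetic reads · Control set – DMSO and EC80 PEA controls · Repeats – n of 1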
CHRM1 PAM – positive allosteric modulators of human M1 muscarinic receptor; P11229; CHO-K1 hM1, Fluo-8 calcium fluorescence, ACh EC20; 0% = ACh EC20, 100% = maximal ACh; activation, % at 3 µM; 360,000 tested, 0.088% active; AID 588819; in the data active = activation above about 19%, passing the limit was not always enough
CHRM1 antagonist – human CHRM1 antagonism; P11229; CHO-K1 hM1, Fluo-8 calcium fluorescence, ACh EC80 antagonist; inhibition, % at 3 µM; 360,000 tested, 1.3% active; AID 588852;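 active = percent inhibition above its own plate's cutoff, namely the mean of that plate's compound wells plus 3 SD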;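 also: peak over basal fluorescence ratio during 140 s after agonist addition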
TAAR1 ag confirm – human TAAR1 agonism, confirmed. shares compounds with TAAR1 agonist. CHO RD-HGA16 TAAR1, Fluo-8 calcium fluorescence; scaled: DMSO 0%, maximal phenethylamine 100%. activation, % at 3 µM. 2,400 tested, 82% active. AID 651783;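 active = activation above a cutoff set at the run's mean compound activation plus 3 SD, cut at about 39% in these data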
Ga16 nonsel ag – counter-screen for TAAR1 agonists: nonselective agonists in parental cells. shares compounds with TAAR1 agonist. CHO-Ga16 parental, Fluo-8 calcium fluorescence; normalized to maximal ATP response, DMSO zero. activation, % at 3 µM. 2,400 tested, 50% active. AID 651787;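 active = activation above the run cutoff, the mean activation over all tested wells plus 3 SD, cut at about 12% in these data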
TAAR1 desens – human TAAR1 agonist that also desensitizes the receptor | shares compounds with TAAR1 agonist | CHO RD-HGA16 hTAAR1, Fluo-8 calcium, beta-PEA response inhibition | inhibition, % at 3 µM | 2,400 tested, 46% active;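 active = inhibition above the run cutoff, the mean inhibition of all test compounds plus 3 SD, cut at about 49% in these data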;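 also: beta-PEA stimulus applied at its EC80; loss of beta-PEA calcium signal after compound pretreatment read as receptor desensitization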
Ga16 nonsel ant – nonselective Ga16 antagonist in TAAR1 agonist counter-screen; inhibition, % at 3 µM; shares compounds with TAAR1 agonist; 2,400 tested, 39% active; CHO-Ga16 ATP-induced calcium, Fluo-8 fluorescence;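 active = inhibition above the plate's mean compound inhibition plus 3 SD, computed per plate, cut at about 22% in these data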
Hits are given with their value. Sampled rows, rich in hits. Any-hit rate of the full collection: about 3.4%.

Results for CC1CCCN(C(=S)SCC(=O)c2cc(Br)cc(Br)c2O)C1 (stereo unspecified) ?
M1 ag: inactive; TAAR1 agonist: 74; TAAR1 antag: inactive; CHRM1 PAM: inactive; CHRM1 antagonist: inactive; TAAR1 ag confirm: 82; Ga16 nonsel ag: inactive; TAAR1 desens: 70; Ga16 nonsel ant: inactive

How did Cc1cc2c(cc1C)-n1nnnc1C(N1CCN(c3ccccc3F)CC1)C(=O)N2 (stereo unspecified) do in these assays?
TAAR1 agonist: inactive; TAAR1 antag: inactive

What do the screens show for `COc1cccc(C(=O)N2CCC[C@H]2C(=O)N2CCC[C@H]2C(=O)NCc2ccncc2)c1`?
TAAR1 agonist: inactive; TAAR1 antag: inactive

Results for COc1cccc(Nc2nc(C(N)Cc3ccc(C(F)(F)F)cc3)cs2)n1 (stereo unspecified) ?
M1 ag: inactive; TAAR1 agonist: 60; TAAR1 antag: inactive; CHRM1 PAM: inactive; CHRM1 antagonist: inactive; TAAR1 ag confirm: 52; Ga16 nonsel ag: 38; TAAR1 desens: 54; Ga16 nonsel ant: 59

How did COc1cccc(CN2CCN(C(=O)[C@H]3O[C@@H](n4cnc5c(N)ncnc54)[C@H](O)[C@@H]3O)CC2=O)c1 do in these assays?
M1 ag: inactive; TAAR1 agonist: inactive; TAAR1 antag: inactive; CHRM1 PAM: inactive; CHRM1 antagonist: inactive

What do the screens show for `COc1cccc(CNC(=O)[C@H]2CCCN2C(=O)[C@H]2CCCN2C(=O)c2ccc(Cl)cc2)c1`?
TAAR1 agonist: inactive; TAAR1 antag: inactive

What do the screens show for `O=C(CC1CCCC1)N[C@@H](Cc1cccnc1)C(=O)N1CCC[C@H]1C(=O)NCCc1ccccc1Cl`?
TAAR1 agonist: 70; TAAR1 antag: 78; TAAR1 ag confirm: 87; Ga16 nonsel ag: 13; TAAR1 desens: 90; Ga16 nonsel ant: inactive

Results for NS(=O)(=O)c1ccc(CCNC(=O)c2cc(-c3ccco3)nc3ccccc23)cc1 ?
M1 ag: inactive; TAAR1 agonist: inactive; TAAR1 antag: inactive; CHRM1 PAM: inactive; CHRM1 antagonist: inactive

What do the screens show for `O=C(COC(=O)c1cc(Br)ccc1O)Nc1ccc2c(c1)OCO2`?
M1 ag: inactive; TAAR1 agonist: 75.4; TAAR1 antag: 70.2; CHRM1 PAM: inactive; CHRM1 antagonist: inactive; TAAR1 ag confirm: 43.7; Ga16 nonsel ag: 35.6; TAAR1 desens: inactive; Ga16 nonsel ant: 40.1

What do the screens show for `CC(NC(=O)Cc1ccc(-c2ccccc2)cc1)c1ccccc1` (stereo unspecified)?
M1 ag: inactive; TAAR1 agonist: 60.5; TAAR1 antag: inactive; CHRM1 PAM: inactive; CHRM1 antagonist: inactive; TAAR1 ag confirm: inactive; Ga16 nonsel ag: 17.6; TAAR1 desens: inactive; Ga16 nonsel ant: inactive

Results for Cn1c(CCN2CCCCC2)nc2cc(NS(=O)(=O)c3ccccc3)ccc21 ?
M1 ag: inactive; TAAR1 agonist: inactive; TAAR1 antag: inactive; CHRM1 PAM: inactive; CHRM1 antagonist: inactive

What do the screens show for `CCCCNC(=O)C(NC(=O)c1ccc2ccccc2c1)C(=O)c1ccccc1` (stereo unspecified)?
TAAR1 agonist: inactive; TAAR1 antag: inactive

How did CC(=O)c1cccc(CN2CCCCC2C(=O)Nc2ccc(Oc3ccccc3)nc2)c1 (stereo unspecified) do in these assays?
M1 ag: inactive; TAAR1 agonist: inactive; TAAR1 antag: inactive; CHRM1 PAM: inactive; CHRM1 antagonist: inactive

Results for CC1CCCCN1S(=O)(=O)c1ccc(C(=O)N(CCCN(C)C)c2nc3ccc(Br)cc3s2)cc1 (stereo unspecified) ?
M1 ag: inactive; TAAR1 agonist: 51; TAAR1 antag: inactive; CHRM1 PAM: inactive; CHRM1 antagonist: inactive; TAAR1 ag confirm: 69; Ga16 nonsel ag: 52; TAAR1 desens: 57; Ga16 nonsel ant: 56

How did CC1CC(C)CN(C(=O)c2cccc(S(=O)(=O)NCc3ccccc3)c2)C1 (stereo unspecified) do in these assays?
M1 ag: inactive; TAAR1 agonist: 58; TAAR1 antag: inactive; CHRM1 PAM: inactive; CHRM1 antagonist: inactive; TAAR1 ag confirm: 50; Ga16 nonsel ag: inactive; TAAR1 desens: inactive; Ga16 nonsel ant: inactive

Results for N#CCC(=O)N1CCN(C(c2ccccc2)c2ccccc2)CC1 ?
M1 ag: inactive; TAAR1 agonist: inactive; TAAR1 antag: inactive; CHRM1 PAM: inactive; CHRM1 antagonist: inactive

Results for O=C(O)[C@H]1CCCC[C@H]1C(=O)NCCc1ccccc1 ?
M1 ag: inactive; TAAR1 agonist: 85; TAAR1 antag: 85; CHRM1 PAM: inactive; CHRM1 antagonist: inactive; TAAR1 ag confirm: 97; Ga16 nonsel ag: inactive; TAAR1 desens: 92; Ga16 nonsel ant: inactive

What do the screens show for `NC(N)=N/N=C/c1ccc(Br)cc1`?
M1 ag: inactive; TAAR1 agonist: 58; TAAR1 antag: inactive; CHRM1 PAM: inactive; CHRM1 antagonist: inactive; TAAR1 ag confirm: 80; Ga16 nonsel ag: inactive; TAAR1 desens: inactive; Ga16 nonsel ant: inactive

What do the screens show for `ClC(/C=N/n1cnnc1)=C/c1ccccc1`?
M1 ag: inactive; TAAR1 agonist: 76; TAAR1 antag: inactive; CHRM1 PAM: inactive; CHRM1 antagonist: inactive; TAAR1 ag confirm: 62; Ga16 nonsel ag: 30; TAAR1 desens: inactive; Ga16 nonsel ant: inactive

What do the screens show for `CC(/C=N/n1cnnc1)=C\c1ccccc1`?
M1 ag: inactive; TAAR1 agonist: 102; TAAR1 antag: inactive; CHRM1 PAM: inactive; CHRM1 antagonist: inactive; TAAR1 ag confirm: 87; Ga16 nonsel ag: 63; TAAR1 desens: inactive; Ga16 nonsel ant: inactive

Results for O=S(=O)(c1ccc(NC(=S)NCCc2ccccc2)cc1)N1CCOCC1 ?
M1 ag: inactive; TAAR1 agonist: 74; TAAR1 antag: inactive; CHRM1 PAM: inactive; CHRM1 antagonist: inactive; TAAR1 ag confirm: 86; Ga16 nonsel ag: 13; TAAR1 desens: 65; Ga16 nonsel ant: 26

Results for COc1ccc(CC(N)c2csc(Nc3cccc(OC)n3)n2)cc1 (stereo unspecified) ?
M1 ag: inactive; TAAR1 agonist: 61; TAAR1 antag: inactive; CHRM1 PAM: inactive; CHRM1 antagonist: inactive; TAAR1 ag confirm: 71; Ga16 nonsel ag: 30; TAAR1 desens: inactive; Ga16 nonsel ant: 29
